Peptide text beside a SMILES is read from it.
Assays:
[1] = test system: 11 bacterial strains (S. aureus, P. aeruginosa, A. baumannii, K. pneumoniae, E. coli); test: Antimicrobial activity screening, summary over groups of strains; assay type: cell-based; details: 50 µg/ml screen
[2] = test system: A. baumannii ATCC 19606; test: Antimicrobial activity screening; assay type: cell-based, Acinetobacter baumannii; details: 50 µg/ml screen
[3] = test system: Galleria mellonella larvae; test: In vivo toxicity in Galleria mellonella larvae; details: G. mellonella larvae, N=10 per group
Method in brief: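 Sixth-instar Galleria mellonella larvae (200–300 mg) were held in sawdust at 4 °C until use. Groups of ten were injected with 10 μl of test compound, colistin or 0.9 % NaCl saline control into the second rear proleg, then kept at 30 °C.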

## CC[C@H](C)[C@H](NC(=O)[C@@H](CCCCN)NC(=O)[C@H](CCCCN)NC(=O)[C@H](Cc1ccccc1)NC(=O)[C@H](CC(C)C)NC(=O)[C@H](CCCCN)NC(=O)[C@@H](N)CCCCN)C(=O)N[C@@H](CC(C)C)C(=O)N[C@@H](CCCCN)C(=O)N[C@@H](Cc1ccc(O)cc1)C(=O)N[C@@H](CC(C)C)C(N)=O [BP146]
[1]
  growth reduction in all strains except P. aeruginosa ST175–1: at least 89%

## CC[C@H](C)[C@H](NC(=O)[C@H](CCCCN)NC(=O)[C@H](CCCCN)NC(=O)[C@H](Cc1c[nH]cn1)NC(=O)[C@H](CC(C)C)NC(=O)[C@H](CCCCN)NC(=O)[C@H](Cc1ccccc1)NS(=O)(=O)c1ccc(C)cc1)C(=O)N[C@@H](CC(C)C)C(=O)N[C@@H](CCCCN)C(=O)N[C@H](C(=O)N[C@@H](CC(C)C)C(N)=O)C(C)C [BP275] (HELM PEPTIDE1{[Cc1ccc(S(=O)(=O)[*:2])cc1].F.K.L.H.K.K.I.L.K.V.L.[am]}$$$$V2.0)
[2]
  growth inhibition against A. baumannii ATCC 19,606: ≥ 93%

## CCCC(=O)NCCCC[C@H](NC(=O)[C@@H](NC(=O)[C@H](CCCCN)NC(=O)[C@H](CCCCN)NC(=O)[C@@H](Cc1ccccc1)NC(=O)[C@H](CC(C)C)NC(=O)[C@H](CCCCN)NC(=O)[C@H](CCCCN)NC(C)=O)[C@@H](C)CC)C(=O)N[C@@H](CCCCN)C(=O)N[C@@H](Cc1ccc(O)cc1)C(=O)N[C@@H](CC(C)C)C(N)=O [BP474]
[2]
  growth inhibition against A. baumannii ATCC 19,606: ≥ 93%

## Colistin
[3]; 50 µg/larvae (10 μl of 5 mg/ml), 30 °C
  mortality after 24h: 50%
[3]; 10 μl injected, viability at 48h
  LD50: 5 mg/mL
